Laboratory results as given in ChEMBL document CHEMBL1147862, “Studies on synthesis and pharmacological activities of 3,6-disubstituted-1,2,4-triazolo[3,4-b]-1,3,4-thiadiazoles and their dihydro analogues” (2007).

How the values were obtained:
Assay type in all cases: functional
Mus musculus [1] = assay: Analgesic activity in Swiss mouse assessed as increase in reaction time at 20 mg/kg, po after 30 mins by Eddy's hot plate technique
Summary of the method: (§1)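 Swiss mice of either sex, 25–35 g, placed one at a time on a hot plate held at 55 °C. End point is paw licking or jumping, whichever comes first, with a 15 s cut-off to avoid paw injury. Reaction time is recorded and reported as percent increase in reaction time.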

Mus musculus [2] = assay: Analgesic activity in Swiss mouse assessed as increase in reaction time at 20 mg/kg, po after 60 mins by Eddy's hot plate technique; summary of the method: as §1
Mus musculus [3] = assay: Analgesic activity in Swiss mouse assessed as increase in reaction time at 20 mg/kg, po after 90 mins by Eddy's hot plate technique; summary of the method: as §1
Candida albicans [4] = assay: Antifungal activity against Candida albicans at 10 ug/ml by paper disc method; conditions: read-out: IZ
Candida albicans [5] = assay: Antifungal activity against Candida albicans at 20 ug/ml by paper disc method; conditions: read-out: IZ
Candida albicans [6] = assay: Antifungal activity against Candida albicans at 30 ug/ml by paper disc method; conditions: read-out: IZ
Aspergillus niger [7] = assay: Antifungal activity against Aspergillus niger at 10 ug/ml by paper disc method; conditions: read-out: IZ
Aspergillus niger [8] = assay: Antifungal activity against Aspergillus niger at 20 ug/ml by paper disc method; conditions: read-out: IZ
Aspergillus niger [9] = assay: Antifungal activity against Aspergillus niger at 30 ug/ml by paper disc method; conditions: read-out: IZ
Escherichia coli [10] = assay: Antibacterial activity against Escherichia coli at 10 ug/ml by agar plate diffusion technique; conditions: read-out: IZ
Escherichia coli [11] = assay: Antibacterial activity against Escherichia coli at 20 ug/ml by agar plate diffusion technique; conditions: read-out: IZ
Escherichia coli [12] = assay: Antibacterial activity against Escherichia coli at 30 ug/ml by agar plate diffusion technique; conditions: read-out: IZ
Pseudomonas aeruginosa [13] = assay: Antibacterial activity against Pseudomonas aeruginosa at 10 ug/ml by agar plate diffusion technique; conditions: read-out: IZ
Pseudomonas aeruginosa [14] = assay: Antibacterial activity against Pseudomonas aeruginosa at 20 ug/ml by agar plate diffusion technique; conditions: read-out: IZ
Pseudomonas aeruginosa [15] = assay: Antibacterial activity against Pseudomonas aeruginosa at 30 ug/ml by agar plate diffusion technique; conditions: read-out: IZ
Bacillus subtilis [16] = assay: Antibacterial activity against Bacillus subtilis at 10 ug/ml by agar plate diffusion technique; conditions: read-out: IZ
Bacillus subtilis [17] = assay: Antibacterial activity against Bacillus subtilis at 20 ug/ml by agar plate diffusion technique; conditions: read-out: IZ
Bacillus subtilis [18] = assay: Antibacterial activity against Bacillus subtilis at 30 ug/ml by agar plate diffusion technique; conditions: read-out: IZ
Staphylococcus aureus [19] = assay: Antibacterial activity against Staphylococcus aureus at 10 ug/ml by agar plate diffusion technique; conditions: read-out: IZ
Staphylococcus aureus [20] = assay: Antibacterial activity against Staphylococcus aureus at 20 ug/ml by agar plate diffusion technique; conditions: read-out: IZ
Staphylococcus aureus [21] = assay: Antibacterial activity against Staphylococcus aureus at 30 ug/ml by agar plate diffusion technique; conditions: read-out: IZ
Rattus norvegicus [22] = assay: Antiinflammatory activity in Wistar Albino rat assessed as inhibition of carrageenan-induced paw oedema at 20 mg/kg after 1 hr relative to control
Summary of the method: (§2)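 Wistar albino rats, 150–200 g, six per group, dosed orally with a 20 mg/kg suspension; control gets 0.1 ml 1% gum acacia. After 30 min, 0.1 ml 1% carrageenan in saline is injected subplantar into the right hind paw. Paw volume is read by plethysmograph at 0–4 h. Inhibition = 100(1 − Vtest/Vcontrol) on mean volume increase.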

Rattus norvegicus [23] = assay: Antiinflammatory activity in Wistar Albino rat assessed as inhibition of carrageenan-induced paw oedema at 20 mg/kg after 2 hrs relative to control; summary of the method: as §2
Rattus norvegicus [24] = assay: Antiinflammatory activity in Wistar Albino rat assessed as inhibition of carrageenan-induced paw oedema at 20 mg/kg after 3 hrs relative to control; summary of the method: as §2
Rattus norvegicus [25] = assay: Antiinflammatory activity in Wistar Albino rat assessed as inhibition of carrageenan-induced paw oedema at 20 mg/kg after 4 hrs relative to control; summary of the method: as §2

| Structure (SMILES) | Activity (Mus musculus [1]) | Activity (Mus musculus [2]) | Activity (Mus musculus [3]) | zone of inhibition at 10 µg/mL (Candida albicans [4]) | zone of inhibition at 20 µg/mL (Candida albicans [5]) | zone of inhibition at 30 µg/mL (Candida albicans [6]) | zone of inhibition at 10 µg/mL (Aspergillus niger [7]) | zone of inhibition at 20 µg/mL (Aspergillus niger [8]) | zone of inhibition at 30 µg/mL (Aspergillus niger [9]) | zone of inhibition at 10 µg/mL (Escherichia coli [10]) | zone of inhibition at 20 µg/mL (Escherichia coli [11]) | zone of inhibition at 30 µg/mL (Escherichia coli [12]) | zone of inhibition at 10 µg/mL (Pseudomonas aeruginosa [13]) | zone of inhibition at 20 µg/mL (Pseudomonas aeruginosa [14]) | zone of inhibition at 30 µg/mL (Pseudomonas aeruginosa [15]) | zone of inhibition at 10 µg/mL (Bacillus subtilis [16]) | zone of inhibition at 20 µg/mL (Bacillus subtilis [17]) | zone of inhibition at 30 µg/mL (Bacillus subtilis [18]) | zone of inhibition at 10 µg/mL (Staphylococcus aureus [19]) | zone of inhibition at 20 µg/mL (Staphylococcus aureus [20]) | other results |
| --- | --- | --- | --- | --- | --- | --- | --- | --- | --- | --- | --- | --- | --- | --- | --- | --- | --- | --- | --- | --- | --- |
| COc1ccc(Cl)c(-c2nnc3sc(-c4cc(O)nc(O)c4)nn23)c1 | 5.68% | 15.18% | 26.14% | 4.14 mm | 7.15 mm | 15 mm | 4.82 mm | 8.06 mm | 13.6 mm | 4.18 mm | 8 mm | 13.2 mm | 4.84 mm | 9.06 mm | 13.3 mm | 4.7 mm | 8.38 mm | 13.8 mm | 4.57 mm | 8.82 mm | zone of inhibition at 30 µg/mL (Staphylococcus aureus [21]): 13.7 mm; inhibition in vivo at 20 mg/kg (Rattus norvegicus [22]): 8.35%; inhibition in vivo at 20 mg/kg (Rattus norvegicus [23]): 14.2%; inhibition in vivo at 20 mg/kg (Rattus norvegicus [24]): 21%; inhibition in vivo at 20 mg/kg (Rattus norvegicus [25]): 23.4% |
| COc1ccc(Cl)c(-c2nnc3n2NC(c2ccco2)S3)c1 (stereo not given) | 6.24% | 12.55% | 23.89% | 5.19 mm | 10.3 mm | 14.8 mm | 5.16 mm | 7.13 mm | 13.1 mm | 4.12 mm | 7.39 mm | 14.4 mm | 4.82 mm | 8.95 mm | 14.2 mm | 4.39 mm | 7.68 mm | 13.6 mm | 4.82 mm | 8.61 mm | zone of inhibition at 30 µg/mL (Staphylococcus aureus [21]): 14.1 mm; inhibition in vivo at 20 mg/kg (Rattus norvegicus [22]): 13.9%; inhibition in vivo at 20 mg/kg (Rattus norvegicus [23]): 18.7%; inhibition in vivo at 20 mg/kg (Rattus norvegicus [24]): 23.1%; inhibition in vivo at 20 mg/kg (Rattus norvegicus [25]): 25.6% |
| COc1ccc2[nH]c(C)c(Cc3nn4c(-c5ccoc5C)nnc4s3)c2c1 | 9.18% | 23.17% | 33.49% | 5.04 mm | 9.86 mm | 13.1 mm | 5.14 mm | 9.06 mm | 12.4 mm | 5.12 mm | 9.1 mm | 13.8 mm | 4.92 mm | 8.14 mm | 14.6 mm | 4.6 mm | 8.38 mm | 13.2 mm | 4.89 mm | 9.12 mm | zone of inhibition at 30 µg/mL (Staphylococcus aureus [21]): 13.3 mm; inhibition in vivo at 20 mg/kg (Rattus norvegicus [22]): 19.7%; inhibition in vivo at 20 mg/kg (Rattus norvegicus [23]): 24.8%; inhibition in vivo at 20 mg/kg (Rattus norvegicus [24]): 29.4%; inhibition in vivo at 20 mg/kg (Rattus norvegicus [25]): 31.2% |
| COc1ccc(Cl)c(-c2nnc3sc(-c4cc(-c5ccccc5)nc5ccccc45)nn23)c1 | 5.34% | 15.68% | 26.85% | 5.64 mm | 12.8 mm | 18.8 mm | 6.04 mm | 11.6 mm | 17.6 mm | 6.86 mm | 11.7 mm | 16.5 mm | 6.72 mm | 11.4 mm | 15.5 mm | 6.82 mm | 11.2 mm | 16.2 mm | 5.82 mm | 10.1 mm | zone of inhibition at 30 µg/mL (Staphylococcus aureus [21]): 16.4 mm; inhibition in vivo at 20 mg/kg (Rattus norvegicus [22]): 11.6%; inhibition in vivo at 20 mg/kg (Rattus norvegicus [23]): 17.2%; inhibition in vivo at 20 mg/kg (Rattus norvegicus [24]): 20.1%; inhibition in vivo at 20 mg/kg (Rattus norvegicus [25]): 24.5% |
| COc1ccc(Cc2nnc3sc(-c4cc(O)nc(O)c4)nn23)cc1OC | 5.71% | 14.1% | 23.45% | 3.82 mm | 6.82 mm | 13.9 mm | 4.16 mm | 7.84 mm | 11.9 mm | 4.26 mm | 8.1 mm | 13.3 mm | 4.63 mm | 8.9 mm | 13.1 mm | 4.58 mm | 8.12 mm | 13.9 mm | 4.61 mm | 8.93 mm | zone of inhibition at 30 µg/mL (Staphylococcus aureus [21]): 13.9 mm; inhibition in vivo at 20 mg/kg (Rattus norvegicus [22]): 10.5%; inhibition in vivo at 20 mg/kg (Rattus norvegicus [23]): 12.9%; inhibition in vivo at 20 mg/kg (Rattus norvegicus [24]): 17.1%; inhibition in vivo at 20 mg/kg (Rattus norvegicus [25]): 20.8% |
| COc1ccc(Cc2nnc3sc(-c4ccnc(F)c4)nn23)cc1OC | 2.83% | 10.3% | 22.66% | 8.14 mm | 14.8 mm | 21.7 mm | 7.14 mm | 12.4 mm | 21 mm | 7.96 mm | 14.4 mm | 19.3 mm | 8.21 mm | 14.9 mm | 19.3 mm | 7.64 mm | 14.4 mm | 19.3 mm | 7.1 mm | 13.8 mm | zone of inhibition at 30 µg/mL (Staphylococcus aureus [21]): 19.2 mm; inhibition in vivo at 20 mg/kg (Rattus norvegicus [22]): 11.1%; inhibition in vivo at 20 mg/kg (Rattus norvegicus [23]): 14.3%; inhibition in vivo at 20 mg/kg (Rattus norvegicus [24]): 16.7%; inhibition in vivo at 20 mg/kg (Rattus norvegicus [25]): 21.5% |
| COc1ccc(Cc2nnc3sc(-c4cc(C)nc5ccccc45)nn23)cc1OC | 5.96% | 11.05% | 20.14% | 5.48 mm | 12 mm | 17.5 mm | 6.25 mm | 13 mm | 16.7 mm | 5.25 mm | 8.8 mm | 16 mm | 5.26 mm | 10.1 mm | 16.1 mm | 6.29 mm | 10.2 mm | 16.1 mm | 6.72 mm | 11.7 mm | zone of inhibition at 30 µg/mL (Staphylococcus aureus [21]): 16.6 mm; inhibition in vivo at 20 mg/kg (Rattus norvegicus [22]): 10.2%; inhibition in vivo at 20 mg/kg (Rattus norvegicus [23]): 13.2%; inhibition in vivo at 20 mg/kg (Rattus norvegicus [24]): 21.2%; inhibition in vivo at 20 mg/kg (Rattus norvegicus [25]): 24.9% |
| COc1ccc(Cl)c(-c2nnc3sc(-c4ccnc(F)c4)nn23)c1 | 4.12% | 11.35% | 20.34% | 7.68 mm | 14.5 mm | 21.7 mm | 6.68 mm | 12.6 mm | 20.5 mm | 8.1 mm | 14.7 mm | 19.7 mm | 8.68 mm | 14.9 mm | 19.5 mm | 7.78 mm | 14.1 mm | 19.2 mm | 7.29 mm | 14.1 mm | zone of inhibition at 30 µg/mL (Staphylococcus aureus [21]): 19.2 mm; inhibition in vivo at 20 mg/kg (Rattus norvegicus [22]): 18.5%; inhibition in vivo at 20 mg/kg (Rattus norvegicus [23]): 24.6%; inhibition in vivo at 20 mg/kg (Rattus norvegicus [24]): 25.9%; inhibition in vivo at 20 mg/kg (Rattus norvegicus [25]): 28.1% |
